Measurements reported in ChEMBL document CHEMBL1165950, “Design and synthesis of new potent anticancer pyrazoles with high FLT3 kinase inhibitory selectivity” (Bioorg Med Chem, 2010).

Legend:
Type in all cases: functional
TK-10 = experiment: Cytotoxicity against human TK10 cells assessed as cell growth at 10 uM; conditions: read-out: Activity
Summary of the method: (§1)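 NCI-60 screen: cells grown in RPMI 1640 with 5% FBS and 2 mM L-glutamine, plated at 5000–40,000 cells/well according to doubling time, and preincubated 24 h at 37 °C, 5% CO2. The single 10 µM dose (DMSO stock) was added, then incubated 48 h. Cells were TCA-fixed and stained with 0.4% SRB, read at 515 nm, and growth % calculated against time-zero and control plates.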

UACC-62 = experiment: Cytotoxicity against human UACC62 cells assessed as cell growth at 10 uM; conditions: read-out: Activity; summary of the method: as §1
NCI/ADR-RES = experiment: Cytotoxicity against human NCI/ADR-RES cells assessed as cell growth at 10 uM; conditions: read-out: Activity; summary of the method: as §1
M14 = experiment: Cytotoxicity against human M14 cells assessed as cell growth at 10 uM; conditions: read-out: Activity; summary of the method: as §1
SR = experiment: Cytotoxicity against human SR cells assessed as cell growth at 10 uM; conditions: read-out: Activity; summary of the method: as §1
SNB-75 = experiment: Cytotoxicity against human SNB75 cells assessed as cell growth at 10 uM; conditions: read-out: Activity; summary of the method: as §1
OVCAR-8 = experiment: Cytotoxicity against human OVCAR8 cells assessed as cell growth at 10 uM; conditions: read-out: Activity; summary of the method: as §1
DU-145 = experiment: Cytotoxicity against human DU145 cells assessed as cell growth at 10 uM; conditions: read-out: Activity
Summary of the method: (§2)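 Single-dose NCI-60 screen at 10 µM. Cells were grown in RPMI 1640 with 5% FBS and 2 mM L-glutamine, then treated for 48 h at 37 °C. Protein was measured by SRB staining with absorbance at 515 nm. Percentage growth was recorded, and inhibition percentage was calculated as 100 minus growth percentage.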

NCI-H226 = experiment: Cytotoxicity against human NCI-H226 cells assessed as cell growth at 10 uM; conditions: read-out: Activity; summary of the method: as §1
HT-29 = experiment: Cytotoxicity against human HT-29 cells assessed as cell growth at 10 uM; conditions: read-out: Activity; summary of the method: as §2
HL-60(TB) = experiment: Cytotoxicity against human HL-60(TB) cells assessed as cell growth at 10 uM; conditions: read-out: Activity
Summary of the method: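 NCI 60-cell panel screen at a single concentration of 10 µM. Cells are grown in RPMI 1640 with 5% FBS and 2 mM L-glutamine and read by SRB protein staining at 515 nm. Percent growth is measured relative to time-zero and untreated controls; inhibition % is 100 minus growth %.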

NCI-H522 = experiment: Cytotoxicity against human NCI-H522 cells assessed as cell growth at 10 uM; conditions: read-out: Activity; summary of the method: as §1
RXF 393 = experiment: Cytotoxicity against human RXF393 cells assessed as cell growth at 10 uM; conditions: read-out: Activity; summary of the method: as §1
[1] = Growth inhibition of human NCI60 cells at 10 uM after 48 hrs by sulforhodamine B assay relative to control; conditions: NCI60, 48 h, read-out: GI
Summary of the method: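 Single-dose NCI screen at 10 µM across the 60-line panel, 48 h exposure at 37 °C after a 24 h preincubation. Adherent cells were fixed with cold TCA and stained with 0.4% SRB, and absorbance was read at 515 nm. Inhibition % was taken as 100 minus growth %, and the mean across all lines was reported.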

[2] = Cytotoxicity against human Hs 578T cells assessed as cell growth at 10 uM; conditions: read-out: Activity; summary of the method: as §2
SK-OV-3 = experiment: Cytotoxicity against human SKOV3 cells assessed as cell growth at 10 uM; conditions: read-out: Activity; summary of the method: as §1
HCT-116 = experiment: Cytotoxicity against human HCT116 cells assessed as cell growth at 10 uM; conditions: read-out: Activity; summary of the method: as §2
HOP-92 = experiment: Cytotoxicity against human HOP92 cells assessed as cell growth at 10 uM; conditions: read-out: Activity; summary of the method: as §2
CCRF-CEM = experiment: Cytotoxicity against human CCRF-CEM cells assessed as cell growth at 10 uM; conditions: read-out: Activity; summary of the method: as §2
HCT-15 = experiment: Cytotoxicity against human HCT15 cells assessed as cell growth at 10 uM; conditions: read-out: Activity; summary of the method: as §2
786-0 = experiment: Cytotoxicity against human 786-0 cells assessed as cell growth at 10 uM; conditions: read-out: Activity; summary of the method: as §2
[3] = Cytotoxicity against human […] cells assessed as cell growth at 10 uM; conditions: read-out: Activity; summary of the method: as §1
SF-268 = experiment: Cytotoxicity against human SF268 cells assessed as cell growth at 10 uM; conditions: read-out: Activity; summary of the method: as §1
EKVX = experiment: Cytotoxicity against human EKVX cells assessed as cell growth at 10 uM; conditions: read-out: Activity; summary of the method: as §2
A549 = experiment: Cytotoxicity against human A549 cells assessed as cell growth at 10 uM; conditions: read-out: Activity; summary of the method: as §2
MDA-MB-435 = experiment: Cytotoxicity against human MDA-MB-435 cells assessed as cell growth at 10 uM; conditions: read-out: Activity; summary of the method: as §1
CAKI-1 = experiment: Cytotoxicity against human Caki1 cells assessed as cell growth at 10 uM; conditions: read-out: Activity; summary of the method: as §2
ACHN = experiment: Cytotoxicity against human ACHN cells assessed as cell growth at 10 uM; conditions: read-out: Activity; summary of the method: as §2
U-251 = experiment: Cytotoxicity against human U251 cells assessed as cell growth at 10 uM; conditions: read-out: Activity; summary of the method: as §1
SF-539 = experiment: Cytotoxicity against human SF539 cells assessed as cell growth at 10 uM; conditions: read-out: Activity; summary of the method: as §1
UO-31 = experiment: Cytotoxicity against human UO31 cells assessed as cell growth at 10 uM; conditions: read-out: Activity; summary of the method: as §1
SF-295 = experiment: Cytotoxicity against human SF295 cells assessed as cell growth at 10 uM; conditions: read-out: Activity; summary of the method: as §1
SN12C = experiment: Cytotoxicity against human SN12C cells assessed as cell growth at 10 uM; conditions: read-out: Activity; summary of the method: as §1
A498 = experiment: Cytotoxicity against human A498 cells assessed as cell growth at 10 uM; conditions: read-out: Activity; summary of the method: as §2
BT-549 = experiment: Cytotoxicity against human BT549 cells assessed as cell growth at 10 uM; conditions: read-out: Activity; summary of the method: as §2
NCI-H460 = experiment: Cytotoxicity against human NCI-H460 cells assessed as cell growth at 10 uM; conditions: read-out: Activity; summary of the method: as §1
MOLT-4 = experiment: Cytotoxicity against human MOLT4 cells assessed as cell growth at 10 uM; conditions: read-out: Activity; summary of the method: as §1
SW-620 = experiment: Cytotoxicity against human SW620 cells assessed as cell growth at 10 uM; conditions: read-out: Activity; summary of the method: as §1
IGROV-1 = experiment: Cytotoxicity against human IGROV1 cells assessed as cell growth at 10 uM; conditions: read-out: Activity; summary of the method: as §2
T47D = experiment: Cytotoxicity against human T47D cells assessed as cell growth at 10 uM; conditions: read-out: Activity; summary of the method: as §1
LOX IMVI = experiment: Cytotoxicity against human LOXIMVI cells assessed as cell growth at 10 uM; conditions: read-out: Activity; summary of the method: as §1
OVCAR-4 = experiment: Cytotoxicity against human OVCAR4 cells assessed as cell growth at 10 uM; conditions: read-out: Activity; summary of the method: as §1
MDA-MB-231 = experiment: Cytotoxicity against human MDA-MB-231 cells assessed as cell growth at 10 uM; conditions: read-out: Activity; summary of the method: as §1
HCC 2998 = experiment: Cytotoxicity against human HCC2998 cells assessed as cell growth at 10 uM; conditions: read-out: Activity; summary of the method: as §2
OVCAR-5 = experiment: Cytotoxicity against human OVCAR5 cells assessed as cell growth at 10 uM; conditions: read-out: Activity; summary of the method: as §1
K562 = experiment: Cytotoxicity against human K562 cells assessed as cell growth at 10 uM; conditions: read-out: Activity; summary of the method: as §2
SK-MEL-5 = experiment: Cytotoxicity against human SK-MEL-5 cells assessed as cell growth at 10 uM; conditions: read-out: Activity; summary of the method: as §1
KM12 = experiment: Cytotoxicity against human KM12 cells assessed as cell growth at 10 uM; conditions: read-out: Activity; summary of the method: as §1
COLO 205 = experiment: Cytotoxicity against human COLO205 cells assessed as cell growth at 10 uM; conditions: read-out: Activity; summary of the method: as §2
NCI-H23 = experiment: Cytotoxicity against human NCI-H23 cells assessed as cell growth at 10 uM; conditions: read-out: Activity; summary of the method: as §1
PC-3 = experiment: Cytotoxicity against human PC3 cells assessed as cell growth at 10 uM; conditions: read-out: Activity; summary of the method: as §1
SK-MEL-2 = experiment: Cytotoxicity against human SK-MEL-2 cells assessed as cell growth at 10 uM; conditions: read-out: Activity; summary of the method: as §1
NCI-H322M = experiment: Cytotoxicity against human NCI-H322M cells assessed as cell growth at 10 uM; conditions: read-out: Activity; summary of the method: as §1
HOP-62 = experiment: Cytotoxicity against human HOP62 cells assessed as cell growth at 10 uM; conditions: read-out: Activity; summary of the method: as §2
SNB-19 = experiment: Cytotoxicity against human SNB19 cells assessed as cell growth at 10 uM; conditions: read-out: Activity; summary of the method: as §1
UACC-257 = experiment: Cytotoxicity against human UACC257 cells assessed as cell growth at 10 uM; conditions: read-out: Activity; summary of the method: as §1
MCF7 = experiment: Cytotoxicity against human MCF7 cells assessed as cell growth at 10 uM; conditions: read-out: Activity; summary of the method: as §1
OVCAR-3 = experiment: Cytotoxicity against human OVCAR-3 cells assessed as cell growth at 10 uM; conditions: read-out: Activity; summary of the method: as §1
SK-MEL-28 = experiment: Cytotoxicity against human SK-MEL-28 cells assessed as cell growth at 10 uM; conditions: read-out: Activity; summary of the method: as §1
Malme-3M = experiment: Cytotoxicity against human MALME-3M cells assessed as cell growth at 10 uM; conditions: read-out: Activity; summary of the method: as §1
MDA-MB-468 = experiment: Cytotoxicity against human MDA-MB-468 cells assessed as cell growth at 10 uM; conditions: read-out: Activity; summary of the method: as §1

## COc1cc(C)cc(-c2c(-c3ccnc(-c4cccc(NC(C)=O)c4)c3)cnn2CC#N)c1
TK-10
  growth at 10 µM: 67.1%
UACC-62
  growth at 10 µM: 81.6%
NCI/ADR-RES
  growth at 10 µM: 87.3%
M14
  growth at 10 µM: 96.3%
SR
  growth at 10 µM: 80.9%
SNB-75
  growth at 10 µM: 72.4%
OVCAR-8
  growth at 10 µM: 88%
DU-145
  growth at 10 µM: 105%
NCI-H226
  growth at 10 µM: 93.1%
HT-29
  growth at 10 µM: 99.4%
HL-60(TB)
  growth at 10 µM: 74.7%
NCI-H522
  growth at 10 µM: 82.5%
RXF 393
  growth at 10 µM: 81.5%
[1]
  inhibition of growth at 10 µM: 9.4%
[2]
  growth at 10 µM: 99%
SK-OV-3
  growth at 10 µM: 93.3%
HCT-116
  growth at 10 µM: 96.4%
HOP-92
  growth at 10 µM: 79.6%
CCRF-CEM
  growth at 10 µM: 88.9%
HCT-15
  growth at 10 µM: 94.5%
786-0
  growth at 10 µM: 84%
[3]
  growth at 10 µM: 79.9%
SF-268
  growth at 10 µM: 97.3%
EKVX
  growth at 10 µM: 100%
A549
  growth at 10 µM: 86.7%
MDA-MB-435
  growth at 10 µM: 99.6%
CAKI-1
  growth at 10 µM: 77.3%
ACHN
  growth at 10 µM: 86%
U-251
  growth at 10 µM: 94.3%
SF-539
  growth at 10 µM: 84.5%
UO-31
  growth at 10 µM: 63.6%
SF-295
  growth at 10 µM: 102%
SN12C
  growth at 10 µM: 83%
A498
  growth at 10 µM: 74.2%
BT-549
  growth at 10 µM: 79.1%
NCI-H460
  growth at 10 µM: 107%
MOLT-4
  growth at 10 µM: 82.8%
SW-620
  growth at 10 µM: 104%
IGROV-1
  growth at 10 µM: 98.4%
T47D
  growth at 10 µM: 79.3%
LOX IMVI
  growth at 10 µM: 97.5%
OVCAR-4
  growth at 10 µM: 99.7%
MDA-MB-231
  growth at 10 µM: 86.5%
HCC 2998
  growth at 10 µM: 101%
OVCAR-5
  growth at 10 µM: 91.6%
K562
  growth at 10 µM: 86.4%
SK-MEL-5
  growth at 10 µM: 86.9%
KM12
  growth at 10 µM: 109%
COLO 205
  growth at 10 µM: 93.5%
NCI-H23
  growth at 10 µM: 95.3%
PC-3
  growth at 10 µM: 85.8%
SK-MEL-2
  growth at 10 µM: 92.1%
NCI-H322M
  growth at 10 µM: 96.9%
HOP-62
  growth at 10 µM: 98.9%
SNB-19
  growth at 10 µM: 89.6%
UACC-257
  growth at 10 µM: 89.8%
MCF7
  growth at 10 µM: 85%
OVCAR-3
  growth at 10 µM: 109%
SK-MEL-28
  growth at 10 µM: 104%
Malme-3M
  growth at 10 µM: 108%
MDA-MB-468
  growth at 10 µM: 82.8%
